Measured values taken from ChEMBL document CHEMBL3745658, “An Orally Bioavailable, Indole-3-glyoxylamide Based Series of Tubulin Polymerization Inhibitors Showing Tumor Growth Inhibition in a Mouse Xenograft Model of Head and Neck Cancer” (J Med Chem, 2015).
Converted amounts (≈) assume the structure as drawn. The source made the active and inactive calls. The rule behind the calls is not given here.

What was measured:
[1] = test system: FaDu; test: Selectivity index, ratio of EC50 for cell cycle arrest in human FADU cells to LC50 for cytotoxicity against human FADU cells; type: functional
Outline: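 G2/M arrest EC50 came from a 24 h dose–response of propidium iodide flow cytometry in FaDu cells. It was compared with the LC50 from a 72 h MTT assay in FaDu cells (triplicate wells, A570, viability relative to DMSO, nonlinear regression).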

[2] = test system: FaDu; test: Antitumor activity against human FADU cells xenografted in CD-1 mouse assessed as inhibition of tumor growth at 10 to 20 mg/kg, po qd for 10 days measured at 3 to 9 days; type: functional, organism-based
Outline: (§1)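 FaDu xenografts established in mice, then test agent given by oral gavage once daily for 10 days; tumor volume followed against an untreated control group, with significance assessed at days 3, 6, 9, 13 and 15.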

[3] = test system: FaDu; test: Induction of microtubule disruption in human FADU cells assessed as multipolarization of spindle at 50 nM after 24 hrs by immunofluorescence staining method; type: functional, cell-based
[4] = molecular target: T1, Tubulin (Sus scrofa, UniProt P02554+P02550); test: Displacement of [3H]-colchicine from biotinylated porcine tubulin after 2 hrs by competitive binding assay; type: protein assay
Outline: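 Biotinylated porcine tubulin (750 ng/well) with 0.1 μM [3H]-colchicine and test compound in G-PEM with 1 mM GTP, 3% DMSO, duplicate wells, 2 h at 37 °C. Streptavidin SPA beads then added for 45 min at 37 °C. Nonspecific binding taken with 1000-fold unlabeled excess. IC50 from seven-point semilog curves, four-parameter fit.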

[5] = test system: SK-MEL-28; test: Cytotoxicity against human SK-MEL-28 cells assessed as reduction in cell viability after 72 hrs by MTT assay; type: functional, cell-based
Outline: (§2)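 Cells plated at an appropriate density and left 24 h to attach, then dosed in triplicate with compound diluted from 10 mM DMSO stocks into full growth medium (added at 2× final concentration). After 72 h, cells PBS-washed and given MTT (0.5 mg/mL in PBS) for 45−60 min. Formazan dissolved in 0.1 M HCl/2-propanol, A570 read (650 nm reference). Viability normalised to DMSO control; LC50 by nonlinear regression.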

[6] = test system: FaDu; test: Cytotoxicity against human FADU multicellular tumor spheroid assessed as induction of spheroid disruption incubated for 7 days by light microscopy; type: functional, cell-based; details: for EC50: 168 h
Outline: (§3)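 Monocultured FaDu spheroids dosed over a concentration range and imaged at 0, 2, 4 and 7 days post-dosing. Volume followed over time, fragmentation scored at the 7-day end point, and EC50 for disruption derived from 7-day dose–response plots. Two independent experiments, mean ± SEM.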

[7] = test system: SH-SY5Y; test: Cytotoxicity against human SH-SY5Y cells assessed as reduction in cell viability after 72 hrs by MTT assay; type: functional, cell-based; outline: as §2
[8] = molecular target: T2, Tubulin (Sus scrofa) (UniProt P02554+P02550); test: Displacement of [3H]-vinblastine from biotinylated porcine tubulin after 15 mins by competitive binding assay; type: protein assay
Outline: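 Biotinylated porcine tubulin, 0.2 μM [3H]-vinblastine, SPA beads and test compound combined together in G-PEM with 1 mM GTP, 3% DMSO, duplicate wells, 15 min at rt before counting. Nonspecific binding taken with 1000-fold unlabeled excess. IC50 from seven-point semilog curves, four-parameter fit.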

[9] = test system: FaDu; test: Cytotoxicity against human FADU cells assessed as reduction in cell viability after 72 hrs by MTT assay; type: functional; details: read-out: LC50 (the source's name)
[10] = Efflux ratio of apparent permeability from basolateral to apical side over apical to basolateral side in human Caco2 cells; details: Caco-2
[11] = test system: FaDu; test: Antitumor activity against human FADU cells xenografted in CD-1 mouse assessed as tumor volume recovery at 10 mg/kg, po qd for 10 days measured between 6 and 9 days; type: functional, organism-based; outline: as §1
[12] = test system: FaDu; test: Cell cycle arrest in human FADU cells assessed as accumulation at G2/M phase after 24 hrs by propidium iodide staining-based flow cytometry; type: functional
Outline: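 FaDu cells seeded at 10^5/well, attached overnight, then exposed to compound in full growth medium at 37 °C for 24 h. Cells were trypsinized, fixed in ice-cold 70% ethanol, treated with RNase A (100 μg/mL), stained overnight in the dark with propidium iodide (50 μg/mL), and analysed by flow cytometry with at least 10000 events per sample.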

[13] = Apparent permeability from apical to basolateral side in human Caco2 cells assessed as drug recovery at 10 uM at pH 7.4 after 60 mins by mass spectrometry; type: ADME, cell-based; details: Caco-2, pH 7.4, read-out: Drug recovery
[14] = test system: FaDu; test: Cytotoxicity against human FADU multicellular tumor spheroid assessed as reduction of spheroid volume by light microscopy; type: functional, cell-based; outline: as §3
[15] = Solubility in 2% DMSO containing 50 mM potassium phosphate buffer solution pH 7.4 at 10 uM by dynamic light scattering method; details: pH 7.4, 10 µM
[16] = test system: FaDu; test: Cytotoxicity against human FADU multicellular tumor spheroid assessed as effect on normal spheroid growth at 1 uM incubated for 2 to 3 days by light microscop; type: cell-based
Outline: (§4)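 FaDu monoculture spheroids were dosed once and imaged at 0, 2, 4 and 7 days after dosing. Fragmentation and growth were judged against untreated spheroids.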

[17] = molecular target: T1, Tubulin; test: Inhibition of porcine brain tubulin polymerization assessed as reduction in GTP-induced microtubule assembly after 60 mins by OD340 method
[18] = test system: FaDu; test: Induction of microtubule disruption in human FADU cells at 250 nM after 24 hrs by immunofluorescence staining method; type: functional, cell-based
[19] = test system: MES-SA; test: Cytotoxicity against human MES-SA cells assessed as reduction in cell viability after 72 hrs by MTT assay; type: functional, cell-based; outline: as §2
[20] = Solubility in 2% DMSO containing 50 mM potassium phosphate buffer solution at pH 7.4 by dynamic light scattering method; details: 50 mM potassium phosphate buffer with 2% DMSO
[21] = test system: FaDu; test: Cytotoxicity against human FADU multicellular tumor spheroid assessed as dispersion of cells from the spheroid at 1 uM incubated for 2 to 7 days by light microscopy; type: functional, cell-based; outline: as §4
[22] = test system: FaDu; test: Ratio of EC50 for human FADU multicellular tumor spheroid to LC50 for human FADU cells; type: functional
Outline: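 FaDu spheroids were dosed over a range of concentrations, and spheroid volume was measured at the 7-day endpoint. EC50 for disruption came from dose–response plots, combining two independent experiments. This was compared with the 72 h monolayer MTT LC50 (triplicate wells, nonlinear regression, viability relative to DMSO).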

[23] = Apparent permeability from apical to basolateral side in human Caco2 cells at 10 uM at pH 7.4 after 60 mins by mass spectrometry; details: Caco-2, pH 7.4
[24] = molecular target: T2, Tubulin (Sus scrofa); test: Displacement of [3H]-paclitaxel from biotinylated porcine tubulin after 25 mins by competitive binding assay; type: protein assay
Outline: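 Biotinylated porcine tubulin precoupled to SPA beads for 30 min at 4 °C, then 0.05 μM [3H]-paclitaxel and test compound added in G-PEM with 1 mM GTP, 3% DMSO, duplicate wells, 25 min at rt. Nonspecific binding taken with 1000-fold unlabeled excess. IC50 from seven-point semilog curves, four-parameter fit.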

[25] = test system: MES-SA/Dx5; test: Cytotoxicity against multidrug resistant human MES-SA/Dx5 cells assessed as reduction in cell viability after 72 hrs by MTT assay; type: functional, cell-based; outline: as §2
[26] = test system: SCC-4; test: Cytotoxicity against human SCC4 cells assessed as reduction in cell viability after 72 hrs by MTT assay; type: functional, cell-based; outline: as §2
[27] = Metabolic stability in CD-1 mouse liver microsomes assessed as half life at 1 uM preincubated for 5 mins before addition of NADPH by LC-MS/MS method; type: ADME
[28] = test system: FaDu; test: Induction of microtubule disruption in human FADU cells at 50 nM after 24 hrs by immunofluorescence staining method; type: functional, cell-based
[29] = test system: FaDu; test: Cytotoxicity against human FADU multicellular tumor spheroid assessed as effect on normal spheroid growth at 0.25 uM incubated for 2 to 3 days by light microscopy; type: cell-based; outline: as §3
[30] = test system: FaDu; test: Cytotoxicity against human FADU multicellular tumor spheroid assessed as dispersion of cells from the spheroid at 0.25 uM incubated for 2 to 7 days by light microscopy; type: functional, cell-based; outline: as §3
[31] = Aqueous solubility of the compound by UV-HPLC
[32] = test system: FaDu; test: Induction of mitotic spindle defects in human FADU cells at 15 nM after 24 hrs by immunofluorescence staining method; type: functional, cell-based

SMILES: COCCn1cc(C(=O)C(=O)Nc2ccc(OC(C)C)nc2)c2ccccc21
- Ratio [1]: 2
- TGI [2]: Active
- Activity [3]: Active
- IC50 [4]: 500 nM
- Activity [5]: Active
- Activity [6]: Dose-dependent effect
- EC50 [6]: 113 nM
- Activity [7]: Active
- Activity [8]: Active
- CC50 [9]: 55 nM
- efflux ratio [10]: 0.9
- TGI [11]: inactive
- Activity [12]: Dose-dependent effect
- EC50 [12]: 90 nM
- recovery at 1 h, 10 µM [13]: < 50%
- Activity [14]: Dose-dependent effect
- solubility [15]: soluble
- Activity [16]: Non-toxic
- IC50 [17]: 6600 nM
- Activity [18]: Active
- Activity [19]: Active
- solubility kinetic [20]: 10 µM (≈ 3.81 µg/mL)
- Activity [21]: Active
- Ratio [22]: 2
- Papp A→B at 1 h, 10 µM [23]: 15.2 ×10⁻⁶ cm/s
- Activity [24]: inactive
- Activity [25]: Active
- Activity [26]: Active
- half-life at 1 µM [27]: 99 min

SMILES: COCC(C)n1cc(C(=O)C(=O)Nc2ccc(OC)nc2)c2ccccc21 (stereo unspecified)
- IC50 [4]: 160 nM
- Activity [5]: Active
- EC50 [6]: 39 nM
- Activity [7]: Active
- Activity [28]: Active
- Activity [8]: inactive
- CC50 [9]: 12 nM
- efflux ratio [10]: 1.1
- solubility [15]: soluble
- Activity [29]: Non-toxic
- Activity [30]: Active
- IC50 [17]: 3900 nM
- solubility [31]: 10 µM (≈ 3.67 µg/mL)
- Activity [19]: Active
- solubility kinetic [20]: 40 µM (≈ 14.7 µg/mL)
- Ratio [22]: 3
- Papp A→B at 1 h, 10 µM [23]: 33.6 ×10⁻⁶ cm/s
- Activity [24]: inactive
- Activity [25]: Active
- Activity [26]: Active
- half-life at 1 µM [27]: 16 min
- Activity [32]: Active
